# Measured values from ChEMBL document CHEMBL1122543, “A substituent constant analysis of the interaction of substituted naphthalene monoimides with DNA” (J Med Chem, 1984).
# How the values were obtained:
# Nucleic Acid [1] = test: Thermal melting point of calf thymus DNA complexed with monoimide in MES 00 buffer (Spectrophotometric data); assay type: functional; details: Bos taurus
# Nucleic Acid [2] = test: Relative binding affinity for calf thymus DNA in MES 10 at 25 degrees C (Spectrophotometric data); assay type: nucleic-acid assay; details: Bos taurus
# Method in brief: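 Spectrophotometric titration of ~1 × 10^-3 M compound stock into calf thymus DNA in MES 10 buffer at 25 °C. Each point averages 100 absorbance readings. Absorbances converted to ν (mol bound per mol base pairs) and free ligand using free and bound extinction coefficients. K and site size n come from a nonlinear least-squares fit of the Scatchard plot to the site exclusion model, in base-pair molarity.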
K (Nucleic Acid [2]),Compound,Tm (Nucleic Acid [1]) [°C]
0.0112,CN(C)CCCN1C(=O)c2cccc3cc(N)cc(c23)C1=O,70.6
0.0089,CN(C)CCCN1C(=O)c2cccc3cccc(c23)C1=O,71.9

# The next lines start with the compound.
Compound,K (Nucleic Acid [2]),Tm (Nucleic Acid [1]) [°C]
CN(C)CCCN1C(=O)c2cccc3c(N)ccc(c23)C1=O,0.0162,70.6
CN(C)CCCN1C(=O)c2cccc3c([N+](=O)[O-])ccc(c23)C1=O,0.0083,71.7
CN(C)CCCN1C(=O)c2cccc3cc([N+](=O)[O-])cc(c23)C1=O,0.0234,77.6
